Test results reported in ChEMBL document CHEMBL4411305, “5-Aminothiophene-2,4-dicarboxamide analogues as hepatitis B virus capsid assembly effectors” (Eur J Med Chem, 2019).
≈ marks a conversion by molar mass, not a printed value. Calls of active or inactive are those of the source.

How the values were obtained:
[1] = test system: HepG2; assay: (§1) Cytotoxicity against human HepG2 cells assessed as reduction in cell viability incubated for 2 days prior to compound washout followed by compound redosing and measured after 2 days by XTT assay; format: cell-based; details: hepg2, 48 h
[2] = test system: Hepatitis B virus; assay: Binding affinity to HBV dimeric capsid protein C150 mutant expressed in Escherichia coli BL21 (DE3) at 20 uM by Sypro orange staining based RT-PCR analysis
[3] = test system: Hepatitis B virus; assay: Antiviral activity against HBV infected in human HepAD38 cells assessed as reduction in total DNA production incubated for 2 days prior to compound washout followed by compound redosing and measured after 2 days by dot-blot analysis; format: functional, organism-based
Outline: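 HepAD38 cells seeded at 3 × 10^4/well in tetracycline medium; next day washed twice with PBS and given tet-free complete medium with 2-fold serial dilutions, 1% final DMSO, replaced with fresh compound medium after 2 days. After 2 more days cells lysed (NP-40), DNA alkali-denatured, dot-blotted, probed with DIG-labelled HBV probe; chemiluminescence densitometry, variable-slope fit; mean ± SD of ≥2 experiments.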

[4] = Protein binding in mouse plasma at 5 uM incubated for 5 hrs by LC-MS/MS-based equilibrium dialysis method; format: ADME, cell-free
Outline: (§2)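 Equilibrium dialysis in duplicate: compound spiked at 5 μM into normal human or mouse plasma, dialyzed against DPBS 5 h at 37 °C; both chambers sampled and quenched in acetonitrile with internal standard; LC-MS/MS gives percent bound.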

[5] = Intrinsic clearance in human liver microsomes assessed as NADPH-dependent metabolism per mg protein at 1 uM in presence of NADPH by LC-MS/MS analysis; format: ADME, Microsome
[6] = Intrinsic clearance in human liver microsomes assessed as glucuronidation per mg protein at 1 uM in presence of UDPGA by LC-MS/MS analysis; format: ADME, Microsome
Outline: (§3)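 Glucuronidation: typically 1 μM compound with 0.5 mg/mL microsomal protein, alamethicin 50 μg/mg protein, 1 mM MgCl2, 5 mM UDPGA in 0.1 M potassium phosphate pH 7.4, 37 °C; timed aliquots quenched in acetonitrile; LC-MS/MS gives CLint (μl/min/mg protein); triplicate; 7-hydroxycoumarin positive control.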

[7] = Intrinsic clearance in mouse liver microsomes assessed as glucuronidation per mg protein at 1 uM in presence of UDPGA by LC-MS/MS analysis; format: ADME, Microsome; outline: as §3
[8] = Thermodynamic aqueous solubility in Dulbecco's phosphate buffered saline using solid sample incubated for 72 hrs under shaking condition by LC-MS/MS analysis; format: physicochemical; details: read-out: Therm_solubility
[9] = Half life in mouse plasma at 1 uM by LC-MS/MS analysis; format: ADME, cell-free
[10] = Intrinsic clearance in mouse liver microsomes assessed as NADPH-dependent metabolism per mg protein at 1 uM in presence of NADPH by LC-MS/MS analysis; format: ADME, Microsome
[11] = Stability in Dulbecco's phosphate buffered saline assessed as parent compound remaining at 1 uM after 24 hrs by LC-MS/MS analysis; format: physicochemical; details: read-out: Stability
Outline: (§4)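 Compound, typically 1 μM final, incubated in DPBS at 37 °C in triplicate; samples at 0, 1, 3, 6, 24 h quenched with 3 volumes acetonitrile containing internal standard; parent measured by LC-MS/MS.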

[12] = Half life in Dulbecco's phosphate buffered saline at 1 uM by LC-MS/MS analysis; format: physicochemical; outline: as §4
[13] = Half life in human plasma at 1 uM by LC-MS/MS analysis; format: ADME, cell-free
[14] = Oral bioavailability in CD-1 mouse at 10 mg/kg by LC-MS/MS analysis; format: ADME, organism-based; details: in vivo; for bioavailability: CD-1, mouse; for F: mouse
Outline: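 Male CD-1 mice (25–35 g), n = 4 per route; typical doses 2 mg/kg IV and 10 mg/kg PO in DPBS with up to 42% 2-hydroxypropyl-β-cyclodextrin; serial saphenous blood to 24 h (8 points); plasma by LC-MS/MS; non-compartmental analysis; F = (AUCpo/AUCiv)×(Doseiv/Dosepo).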

[15] = Protein binding in human plasma at 5 uM incubated for 5 hrs by LC-MS/MS-based equilibrium dialysis method; format: ADME, cell-free; outline: as §2
[16] = test system: Hepatitis B virus; assay: Disruption of HBV dimeric capsid protein C150 mutant assembly expressed in Escherichia coli BL21 (DE3) assessed as increase in capsid aggregation after 1 hr by uranyl acetate staining based transmission electron microscopic analysis
Outline: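 Purified C150 dimer (18 μM) in bicarbonate buffer, with compound or 1% DMSO, assembled by adding an equal volume of 100 mM HEPES pH 7.5, 1 M NaCl, 1 h at room temperature. Assemblies adsorbed to glow-discharged carbon-coated copper grids, negatively stained with 2% uranyl acetate and imaged by TEM for aggregates versus DMSO control.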

[17] = Apparent permeability from basolateral to apical side in human Caco2 cells measured after 20 to 80 mins by LC-MS/MS analysis; format: ADME, cell-based; details: caco-2
[18] = Apparent permeability from apical to basolateral side in human Caco2 cells measured after 20 to 80 mins by LC-MS/MS analysis; format: ADME, cell-based; details: caco-2
[19] = test system: Hepatitis B virus; assay: Disruption of HBV dimeric capsid protein C150 mutant assembly expressed in Escherichia coli BL21 (DE3) assessed as increase in capsid assembly at 20 uM by Sypro orange staining based RT-PCR analysis
[20] = as §1; format: cell-based; details: HepG2 cells

CCOC(=O)c1c(N)sc(C(=O)Nc2ccccc2)c1C
CC50 [1]: 76 µM
Activity [2]: Active
EC50 [3]: > 10 µM

Cc1c(C(=O)Nc2ccccc2)sc(N)c1C(N)=O
PPB [4]: 50%
CC50 [1]: > 100 µM
Microsomal intrinsic clearance [5]: 5 µL/min
intrinsic clearance (CLint) [6]: 2 µL/min
intrinsic clearance (CLint) [7]: 4.4 µL/min
solubility thermodynamic at 72 h [8]: 19 µM (≈ 5.23 µg/mL)
t1/2 [9]: > 24 h
intrinsic clearance per mg protein [10]: 18 µL/min
Activity [2]: Active
remaining at 24 h, 1 µM [11]: > 90%
half-life at 1 µM [12]: > 24 h
t1/2 [13]: > 24 h
EC50 [3]: 3.4 µM
bioavailability [14]: 31 to 34%
PPB [15]: 86%

Cc1cc(NC(=O)c2sc(N)c(C(N)=O)c2C)ccc1F
Activity [16]: Active
PPB [4]: 82%
Papp [17]: 26.9 ×10⁻⁶ cm/s
CC50 [1]: > 100 µM
Microsomal intrinsic clearance [5]: 14 µL/min
Papp [18]: 18.6 ×10⁻⁶ cm/s
intrinsic clearance (CLint) [6]: < 0.1 µL/min
intrinsic clearance (CLint) [7]: 5.2 µL/min
solubility thermodynamic at 72 h [8]: 31 µM (≈ 9.53 µg/mL)
t1/2 [9]: > 24 h
intrinsic clearance per mg protein [10]: 92 µL/min
Activity [2]: Active
remaining at 24 h, 1 µM [11]: > 90%
t1/2 [13]: > 24 h
Activity [19]: Active
F [14]: 11%
PPB [15]: 91%

Cc1c(C(=O)Nc2ccccc2)sc(N)c1C(N)=S
CC50 at 48 h [20]: > 100 µM
Activity [2]: Active
EC50 [3]: > 10 µM

Cc1ccc(CC(=O)Nc2sc(C(=O)Nc3ccccc3)c(C)c2C(N)=O)cc1F
CC50 [1]: > 100 µM
Activity [2]: Active
EC50 [3]: > 10 µM

Cc1c(C(=O)NCc2ccccc2)sc(N)c1C(N)=O
Activity [2]: Active
EC50 [3]: 10 µM

Cc1c(C(=O)Nc2ccc(F)c(C#N)c2)sc(N)c1C(N)=O
PPB [4]: 69%
CC50 [1]: > 100 µM
Microsomal intrinsic clearance [5]: 2.4 µL/min
intrinsic clearance (CLint) [6]: 0.1 µL/min
intrinsic clearance (CLint) [7]: 2 µL/min
solubility thermodynamic at 72 h [8]: 6.7 µM (≈ 2.13 µg/mL)
t1/2 [9]: > 24 h
intrinsic clearance per mg protein [10]: 4.2 µL/min
Activity [2]: Active
remaining at 24 h, 1 µM [11]: > 90%
t1/2 [13]: > 24 h
PPB [15]: 80%

Cc1c(C(=O)Nc2ccc(F)c(F)c2)sc(N)c1C#N
CC50 [1]: > 100 µM
Activity [2]: Active
EC50 [3]: 10 µM

O=C(N/C(C(=O)N1CCCCC1)=C(\Cl)c1ccccc1)c1ccccc1
CC50 [1]: 61 µM
Activity [2]: Active
EC50 [3]: 4.8 µM

Cc1c(C(=O)Nc2ccccc2)sc(NC(=O)Cc2ccc(F)c(F)c2)c1C(N)=O
CC50 [1]: > 100 µM
Activity [2]: Active
EC50 [3]: 10 µM

O=C(Nc1ccc(F)c(F)c1)c1cc(S(=O)(=O)NC2CCCC2)ccc1F
CC50 [1]: 17 µM
Activity [2]: Active
EC50 [3]: 0.25 µM

Cc1c(C(=O)Nc2ccc(F)c(F)c2)sc(N)c1C(=O)NC1CCCC1
Activity [2]: Active
EC50 [3]: > 10 µM

Cc1c(C(=O)Nc2ccccc2)sc(N)c1C(=O)NC1CC1
Activity [2]: inactive
EC50 [3]: > 10 µM

Cc1c(C(=O)Nc2ccc(F)c(F)c2)sc(N)c1C(=O)Nc1ccc(Cl)cc1
Activity [2]: Active
EC50 [3]: > 10 µM

Cc1cc(NC(=O)c2sc(N)c(C(N)=O)c2C)ccc1Br
CC50 [1]: 107 µM
Activity [2]: Active
bioavailability [14]: 46%

CC(C)Cc1sc(-c2nccs2)nc1C(=O)NCc1ccc(F)cc1
CC50 [1]: 29 µM
Activity [2]: Active
EC50 [3]: 10 µM

COc1ccc(NC(=O)c2sc(N)c(C(N)=O)c2C)cc1
Activity [2]: Active
EC50 [3]: 10 µM

CCOC(=O)C1=C(C)NC(c2ncccc2F)=NC1c1ccc(F)cc1Cl (centres undefined)
CC50 [1]: > 100 µM
Activity [2]: Active
EC50 [3]: 0.41 µM

Cc1c(C(=O)Nc2ccc(F)c(F)c2)sc(N)c1C(N)=O
PPB [4]: 80%
Papp [17]: 27.6 ×10⁻⁶ cm/s
CC50 [1]: > 100 µM
Microsomal intrinsic clearance [5]: 3.4 µL/min
Papp [18]: 24.8 ×10⁻⁶ cm/s
intrinsic clearance (CLint) [6]: < 0.1 µL/min
intrinsic clearance (CLint) [7]: 5.2 µL/min
solubility thermodynamic at 72 h [8]: 11 µM (≈ 3.42 µg/mL)
t1/2 [9]: > 24 h
intrinsic clearance per mg protein [10]: 25 µL/min
Activity [2]: Active
remaining at 24 h, 1 µM [11]: > 90%
t1/2 [13]: > 24 h
PPB [15]: 86%

Cc1c(C(=O)Nc2ccc(F)c(C(F)F)c2)sc(N)c1C(N)=O
PPB [4]: 82%
CC50 [1]: > 100 µM
Microsomal intrinsic clearance [5]: 5.8 µL/min
intrinsic clearance (CLint) [6]: 3.2 µL/min
intrinsic clearance (CLint) [7]: 10 µL/min
solubility thermodynamic at 72 h [8]: 9.5 µM (≈ 3.26 µg/mL)
t1/2 [9]: > 24 h
intrinsic clearance per mg protein [10]: 22 µL/min
Activity [2]: Active
remaining at 24 h, 1 µM [11]: > 90%
t1/2 [13]: > 24 h
F [14]: 25%
PPB [15]: 89%

Cc1c(C(=O)Nc2ccc(F)c(Cl)c2)sc(N)c1C(N)=O
PPB [4]: 90%
CC50 [1]: > 100 µM
Microsomal intrinsic clearance [5]: 7.6 µL/min
intrinsic clearance (CLint) [6]: < 0.1 µL/min
intrinsic clearance (CLint) [7]: 1.6 µL/min
solubility thermodynamic at 72 h [8]: 31 µM (≈ 10.2 µg/mL)
t1/2 [9]: > 24 h
intrinsic clearance per mg protein [10]: 28 µL/min
Activity [2]: Active
remaining at 24 h, 1 µM [11]: > 90%
t1/2 [13]: > 24 h
EC50 [3]: 0.31 µM
PPB [15]: 94%

Cc1c(C(=O)Nc2ccccc2)sc(N)c1C(=O)NC1CCCC1
Activity [2]: inactive
EC50 [3]: > 10 µM

Cc1cc(NC(=O)c2sc(N)c(C(N)=O)c2C)ccc1Cl
CC50 [1]: > 100 µM
Activity [2]: Active
EC50 [3]: 1.7 µM
